The source made the active and inactive calls. No cut-off for these calls is given here.
Test system: Musa acuminata
Assay: Inhibition of diphenolase activity of banana tyrosinase using catechol as substrate at 50 uM by spectrophotometry
Method in brief: (§1)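 Tyrosinase (PPO) extracted from banana, then purified on a Sepharose 4B-L-tyrosine-p-aminobenzoic acid affinity column; all purification steps at 25 °C. Activity measured with catechol as substrate by following the absorbance increase at 420 nm. Residual activity was followed over a range of inhibitor concentrations, and progress curves were compared with uninhibited enzyme activity.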

Compound | inhibition
Cc1ccc(NC(=S)Nc2ccc(C(=O)/C=C/c3ccc(Cl)cc3)cc2)cc1 | inactive
COc1ccc(/C=C/C(=O)c2ccc(NC(=S)Nc3ccc(C)cc3)cc2)cc1 | inactive
COc1ccc(/C=C/C(=O)c2ccc(NC(=O)Nc3ccccc3)cc2)cc1 | inactive
COc1ccc(/C=C/C(=O)c2ccc(NC(=O)Nc3ccc(C)cc3)cc2)cc1 | inactive
O=C(/C=C/c1ccc(Cl)cc1)c1ccc(NC(=S)Nc2ccccc2)cc1 | inactive
Cc1ccc(/C=C/C(=O)c2ccc(NC(=O)Nc3ccc(C)cc3)cc2)cc1 | inactive
Cc1ccc(NC(=O)Nc2ccc(C(=O)/C=C/c3ccc(Br)cc3)cc2)cc1 | inactive
COc1ccc(/C=C/C(=O)c2ccc(NC(=S)Nc3ccccc3)cc2)cc1 | inactive
Cc1ccc(NC(=O)Nc2ccc(C(=O)/C=C/c3ccc(Cl)cc3)cc2)cc1 | inactive

Now from value to molecule:

inhibition | Compound
inactive | Cc1ccc(/C=C/C(=O)c2ccc(NC(=O)Nc3ccccc3)cc2)cc1
inactive | O=C(Nc1ccccc1)Nc1ccc(C(=O)/C=C/c2ccc(Cl)cc2)cc1
inactive | O=C(Nc1ccccc1)Nc1ccc(C(=O)/C=C/c2ccc(Br)cc2)cc1

Biological target: not listed separately
Assay: Inhibition of diphenolase activity of banana tyrosinase using catechol as substrate by spectrophotometry
Parameters: species or system Musa acuminata
Method in brief: as §1

Compound | IC50
O=C(Nc1ccccc1)Nc1ccc(/C=C/C(=O)c2ccccc2)cc1 | 0.172 µM
COc1ccc(C(=O)/C=C/c2ccc(NC(=O)Nc3ccc(C)cc3)cc2)cc1 | 0.289 µM
Cc1ccc(NC(=O)Nc2ccc(/C=C/C(=O)c3ccc(Cl)cc3)cc2)cc1 | 0.238 µM
Cc1ccc(NC(=O)Nc2ccc(/C=C/C(=O)c3ccc(C)cc3)cc2)cc1 | 0.134 µM
COc1cccc(NC(=O)Nc2ccc(/C=C/C(=O)c3ccccc3)cc2)c1 | 0.244 µM
COc1cccc(NC(=O)Nc2ccc(/C=C/C(=O)c3ccc(Cl)cc3)cc2)c1 | 0.152 µM

Next, values leading:

IC50 | Compound
0.133 µM | O=C(Nc1ccc(F)cc1)Nc1ccc(/C=C/C(=O)c2ccc(Cl)cc2)cc1
0.177 µM | O=C(Nc1ccc(F)cc1)Nc1ccc(/C=C/C(=O)c2ccccc2)cc1
0.241 µM | Cc1ccc(NC(=O)Nc2ccc(/C=C/C(=O)c3ccccc3)cc2)cc1
0.217 µM | Cc1ccc(C(=O)/C=C/c2ccc(NC(=O)Nc3ccc(F)cc3)cc2)cc1

Biological target: not listed separately
Assay: Competitive inhibition of diphenolase activity of banana tyrosinase using catechol as substrate by Lineweaver-Burk double reciprocal plot analysis
Parameters: species or system Musa acuminata
Method in brief: as §1

Compound | Ki
O=C(Nc1ccccc1)Nc1ccc(/C=C/C(=O)c2ccccc2)cc1 | 0.037 µM
COc1ccc(C(=O)/C=C/c2ccc(NC(=O)Nc3ccc(C)cc3)cc2)cc1 | 0.022 µM
Cc1ccc(NC(=O)Nc2ccc(/C=C/C(=O)c3ccc(Cl)cc3)cc2)cc1 | 0.129 µM
Cc1ccc(NC(=O)Nc2ccc(/C=C/C(=O)c3ccc(C)cc3)cc2)cc1 | 0.067 µM
COc1cccc(NC(=O)Nc2ccc(/C=C/C(=O)c3ccccc3)cc2)c1 | 0.24 µM
COc1cccc(NC(=O)Nc2ccc(/C=C/C(=O)c3ccc(Cl)cc3)cc2)c1 | 0.059 µM

Other lines, results leading:

Ki | Compound
0.117 µM | O=C(Nc1ccc(F)cc1)Nc1ccc(/C=C/C(=O)c2ccc(Cl)cc2)cc1
0.125 µM | O=C(Nc1ccc(F)cc1)Nc1ccc(/C=C/C(=O)c2ccccc2)cc1
0.057 µM | Cc1ccc(NC(=O)Nc2ccc(/C=C/C(=O)c3ccccc3)cc2)cc1
0.059 µM | Cc1ccc(C(=O)/C=C/c2ccc(NC(=O)Nc3ccc(F)cc3)cc2)cc1

Test system: Musa acuminata
Assay: Activation of diphenolase activity of banana tyrosinase using catechol as substrate at 50 uM by spectrophotometry
Method in brief: as §1

Compound | Activity
Cc1ccc(NC(=S)Nc2ccc(C(=O)/C=C/c3ccc(Cl)cc3)cc2)cc1 | Active
COc1ccc(/C=C/C(=O)c2ccc(NC(=S)Nc3ccc(C)cc3)cc2)cc1 | Active
COc1ccc(/C=C/C(=O)c2ccc(NC(=O)Nc3ccccc3)cc2)cc1 | Active
COc1ccc(/C=C/C(=O)c2ccc(NC(=O)Nc3ccc(C)cc3)cc2)cc1 | Active
O=C(/C=C/c1ccc(Cl)cc1)c1ccc(NC(=S)Nc2ccccc2)cc1 | Active
Cc1ccc(/C=C/C(=O)c2ccc(NC(=O)Nc3ccc(C)cc3)cc2)cc1 | Active
Cc1ccc(NC(=O)Nc2ccc(C(=O)/C=C/c3ccc(Br)cc3)cc2)cc1 | Active
COc1ccc(/C=C/C(=O)c2ccc(NC(=S)Nc3ccccc3)cc2)cc1 | Active
Cc1ccc(NC(=O)Nc2ccc(C(=O)/C=C/c3ccc(Cl)cc3)cc2)cc1 | Active

Other lines, results leading:

Activity | Compound
Active | Cc1ccc(/C=C/C(=O)c2ccc(NC(=O)Nc3ccccc3)cc2)cc1
Active | O=C(Nc1ccccc1)Nc1ccc(C(=O)/C=C/c2ccc(Cl)cc2)cc1
Active | O=C(Nc1ccccc1)Nc1ccc(C(=O)/C=C/c2ccc(Br)cc2)cc1

Source: ChEMBL document CHEMBL1921736, “Evaluation of new chalcone derivatives as polyphenol oxidase inhibitors” (Bioorg Med Chem Lett, 2011)
